# Test results as given in ChEMBL document CHEMBL4689842, “EUbOPEN Chemogenomics Library wave 1” (2021).
# Test system: Fibroblast
# Assay: Multiplex assay against human fibroblast
# Format: toxicity, cell-based
# Outline: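 On a CQ1 microscope at 37°C and 5% CO2, live cells were imaged after compound addition. They had been stained at seeding with Hoechst33342, BioTracker Green Microtubule Cytoskeleton Dye, MitoTracker Red and Annexin V Alexa Fluor 680. CellPathfinder machine-learning gating assigned cells to Hoechst high-intensity objects or normal cells, normal cells to healthy, pyknosed or fragmented nuclei, and pyknosed cells to mitotic or apoptotic. Tubulin, mitochondrial-mass and membrane-permeability phenotypes are per cents of healthy-nucleus cells.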
# [1] = 12 h, 1 µM, compound concentration 1 uM, replicate 1
# [2] = 12 h, 1 µM, compound concentration 1 uM, replicate 2
# [3] = 12 h, 10 µM, compound concentration 10 uM, replicate 1
# [4] = 12 h, 10 µM, compound concentration 10 uM, replicate 2
# [5] = 24 h, 1 µM, compound concentration 1 uM, replicate 1
# [6] = 24 h, 1 µM, compound concentration 1 uM, replicate 2
# [7] = 24 h, 10 µM, compound concentration 10 uM, replicate 1
# [8] = 24 h, 10 µM, compound concentration 10 uM, replicate 2
smiles,measurement,setting,value
CCn1cc(-c2ccnc3[nH]c(-c4cccc(CN(C)C)c4)cc23)c(-c2ccc(NC(=O)N(C)C)cc2)n1 [GSK-1070916],Population Apoptotic (%),[1],80%
same,Population Fragmented Nuclei (%),[1],33%
same,Population Healthy Nuclei (%),[1],51%
same,Population Hoechst High Intensity Objects (%),[1],13%
same,Population Membrane Permeable-Phenotype (%),[1],4%
same,Population Mitochondria Different-Phenotype (%),[1],0%
same,Population Mitotic Cells (%),[1],19%
same,Population Normal (%),[1],86%
same,Population Pyknosed Nuclei (%),[1],14%
same,Population Tubulin-Different-Phenotype (%),[1],5%
same,Total Cell Count,[1],205
same,Population Apoptotic (%),[2],25%
same,Population Fragmented Nuclei (%),[2],56%
same,Population Healthy Nuclei (%),[2],34%
same,Population Hoechst High Intensity Objects (%),[2],46%
same,Population Membrane Permeable-Phenotype (%),[2],26%
same,Population Mitochondria Different-Phenotype (%),[2],6%
same,Population Mitotic Cells (%),[2],75%
same,Population Normal (%),[2],53%
same,Population Pyknosed Nuclei (%),[2],9%
same,Population Tubulin-Different-Phenotype (%),[2],13%
same,Total Cell Count,[2],83
same,Population Apoptotic (%),[3],60%
same,Population Fragmented Nuclei (%),[3],23%
same,Population Healthy Nuclei (%),[3],56%
same,Population Hoechst High Intensity Objects (%),[3],44%
same,Population Membrane Permeable-Phenotype (%),[3],5%
same,Population Mitochondria Different-Phenotype (%),[3],2%
same,Population Mitotic Cells (%),[3],39%
same,Population Normal (%),[3],55%
same,Population Pyknosed Nuclei (%),[3],19%
same,Population Tubulin-Different-Phenotype (%),[3],27%
same,Total Cell Count,[3],473
same,Population Apoptotic (%),[4],33%
same,Population Fragmented Nuclei (%),[4],54%
same,Population Healthy Nuclei (%),[4],35%
same,Population Hoechst High Intensity Objects (%),[4],49%
same,Population Membrane Permeable-Phenotype (%),[4],4%
same,Population Mitochondria Different-Phenotype (%),[4],13%
same,Population Mitotic Cells (%),[4],66%
same,Population Normal (%),[4],50%
same,Population Pyknosed Nuclei (%),[4],9%
same,Population Tubulin-Different-Phenotype (%),[4],52%
same,Total Cell Count,[4],127
same,Population Apoptotic (%),[5],70%
same,Population Fragmented Nuclei (%),[5],32%
same,Population Healthy Nuclei (%),[5],56%
same,Population Hoechst High Intensity Objects (%),[5],19%
same,Population Membrane Permeable-Phenotype (%),[5],3%
same,Population Mitochondria Different-Phenotype (%),[5],1%
same,Population Mitotic Cells (%),[5],30%
same,Population Normal (%),[5],80%
same,Population Tubulin-Different-Phenotype (%),[5],5%
same,Total Cell Count,[5],222
same,Population Apoptotic (%),[6],66%
same,Population Fragmented Nuclei (%),[6],62%
same,Population Healthy Nuclei (%),[6],26%
same,Population Hoechst High Intensity Objects (%),[6],23%
same,Population Membrane Permeable-Phenotype (%),[6],21%
same,Population Mitochondria Different-Phenotype (%),[6],14%
same,Population Mitotic Cells (%),[6],33%
same,Population Normal (%),[6],76%
same,Population Pyknosed Nuclei (%),[6],11%
same,Population Tubulin-Different-Phenotype (%),[6],21%
same,Total Cell Count,[6],69
same,Population Apoptotic (%),[7],49%
same,Population Fragmented Nuclei (%),[7],24%
same,Population Healthy Nuclei (%),[7],51%
same,Population Hoechst High Intensity Objects (%),[7],50%
same,Population Membrane Permeable-Phenotype (%),[7],0%
same,Population Mitochondria Different-Phenotype (%),[7],10%
same,Population Mitotic Cells (%),[7],50%
same,Population Normal (%),[7],50%
same,Population Pyknosed Nuclei (%),[7],24%
same,Population Tubulin-Different-Phenotype (%),[7],31%
same,Total Cell Count,[7],430
same,Population Apoptotic (%),[8],20%
same,Population Fragmented Nuclei (%),[8],45%
same,Population Healthy Nuclei (%),[8],40%
same,Population Hoechst High Intensity Objects (%),[8],44%
same,Population Membrane Permeable-Phenotype (%),[8],3%
same,Population Mitochondria Different-Phenotype (%),[8],20%
same,Population Mitotic Cells (%),[8],80%
same,Population Normal (%),[8],55%
same,Population Pyknosed Nuclei (%),[8],14%
same,Population Tubulin-Different-Phenotype (%),[8],51%
same,Total Cell Count,[8],129
